One assay relates to HBL-100. As to the kind of experiment: Antiproliferative activity against human HBL100 cells after 48 hrs by SRB assay. Type of assay: functional. To be noted: HBL-100, 48 h. The method, boiled down:
(§1)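 Human solid tumor lines and three immortalized nontumor lines in culture, exposed to the test agent. Read-out is growth inhibition, reported as GI50 (μM).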
For orientation: In SRB staining, fixed cells bind dye roughly in proportion to their protein.

Another assay concerns SW1573. The experiment in a line: Antiproliferative activity against human SW1573 cells after 48 hrs by SRB assay. The class given is functional. To be noted: SW1573, 48 h. In outline:
as §1

For `CCCCCCC(C#CC(=O)OC)O/C=C/C(=O)OC` (stereo unspecified), the concentration for 50% growth inhibition (GI50) in the assay on HBL-100 was determined as 2500 nM; in the assay on SW1573, 3300 nM.
On to `COC(=O)C#CC(O/C=C/C(=O)OC)C1CCCCC1` (stereo unspecified), for which the GI50 stood at 2500 nM in the assay on HBL-100 and 2100 nM with SW1573.
In the case of `CCC(C)C(C#CC(=O)OC)O/C=C/C(=O)OC` (stereo unspecified), the GI50 in the assay with HBL-100 is 340 nM; with SW1573, 910 nM.
Turning to `CC(C)C(C#CC(=O)OC(C)(C)C)O/C=C/C(=O)OC(C)(C)C` (stereo unspecified), the 50% growth inhibitory concentration (GI50) is 3000 nM in the assay with HBL-100 and 4800 nM in the assay with SW1573.
The matching figures for `CCOC(=O)C#CC(O/C=C/C(=O)OC)C(C)C` (stereo unspecified): 880 nM and 960 nM.
Take `COC(=O)C#CC(CC(C)C)O/C=C/C(=O)OC` (stereo unspecified): the figures for the GI50 with HBL-100 and with SW1573 were 330 nM and 380 nM, respectively.
The matching figures for `C#CCO/C=C/C(=O)OC`: more than 100000 nM and more than 100000 nM.
Regarding `CCCCCCCCCCC(C#CC(=O)OC)O/C=C/C(=O)OC` (stereo unspecified), the GI50 in the assay with HBL-100 was 2200 nM; in the assay with SW1573 it was 2000 nM.
In the same order, the values of `COC(=O)/C=C/OC(C#CC(=O)O)C(C)(C)C` (stereo unspecified) are more than 100000 nM and more than 100000 nM.
Turning to `COC(=O)C#CC(O/C=C/C(=O)OC)C(C)c1ccccc1` (stereo unspecified), the GI50 in the assay with HBL-100 is 490 nM; in the assay with SW1573 it was 1200 nM.
Take `COC(=O)C#CC(O/C=C/C(=O)OC)C(C)(C)C` (stereo unspecified): the 50% growth inhibitory concentration (GI50) in the assay with HBL-100 was found to be 1800 nM; in the assay on SW1573, 3000 nM.
In the same order, the values of `CCOC(=O)C#CCO/C=C/C(=O)OC` are 2400 nM and 1800 nM.
`COC(=O)C#CC(C[C@@H](C)CCC=C(C)C)O/C=C/C(=O)OC` (stereo partly specified): the GI50 came out at 3100 nM with HBL-100 and 2200 nM with SW1573.

In general, GI50 refers to the concentration giving 50% growth inhibition.

For the origin of these results see ChEMBL document CHEMBL1157743, “Mitotic arrest induced by a novel family of DNA topoisomerase II inhibitors” (J Med Chem, 2010).
